Data set [1] has as its system Canis familiaris. The experiment in a line: Compound administered intravenously was evaluated for salidiuretic activity measured as sodium ion excretion in Dog; Value ranges from 100-299. It counts as ADME, organism-based, Canis lupus familiaris, Urine. To be noted: in vivo, iv. The gist of the method: (§1)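 Conditioned female mongrel dogs, postabsorptive, water-loaded (500 mL po) 1 h before sodium pentobarbital anesthesia (30 mg/kg iv). Bladder catheter; creatinine 4 g sc; phosphate–mannitol buffer pH 7.4 infused (3.0 mL/min) throughout. […] Urine Na+ measured; response scored 0–6.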

Data set [2] deals with Canis familiaris. The experiment in a line: Compound administered intravenously was evaluated for salidiuretic activity measured as sodium ion excretion in Dog; Value ranges from 400-599. In kind it is ADME, organism-based, Canis lupus familiaris, Urine. The conditions noted are these: in vivo, iv. The gist of the method: as §1
The test system of data set [3] is Canis familiaris. The experiment in a line: Compound administered intravenously was evaluated for salidiuretic activity measured as sodium ion excretion in Dog; Value ranges from 600-799. To be noted: in vivo, iv. It counts as ADME, organism-based, Canis lupus familiaris, Urine. The gist of the method:
as §1

Data set [4] can be described thus: Compound administered orally at a dose of 5 mg/kg was evaluated for salidiuretic activity measured as sodium ion excretion in Rat. In kind it is organism-based. Set-up: dose 5 mg/kg. The conditions noted are these: Urine. The gist of the method: (§2)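 Female Charles-River rats (150–170 g), overnight on sugar diet with water ad libitum. Compound dissolved in DMF, diluted with water containing Tween 80 (final 4% DMF), given po in 5.0 mL; concurrent vehicle placebo. Three rats per metabolism cage; 0–5 h urine analysed for Na+, K+, Cl-. Values: mequiv × 100 per cage, geometric means of three cages per dose; scored 0–6 by Na+.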

Data set [5] relates to Rattus norvegicus. Kind of data set: Oral diuretic activity was evaluated by measuring Cl- excretion in Rat at 9 mg/kg […] ( 0-5 hr ). In kind it is ADME, organism-based, Urine. Details: dose 9 mg/kg. The conditions noted are these: in vivo. An outline of the steps:
(§3)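 Female Charles-River rats (150–170 g) were kept overnight on a sugar diet with water ad libitum. Test substance was dissolved in DMF and diluted with water containing Tween 80 to a final 4% DMF vehicle, then given po in 5.0 mL. Rats were housed three per metabolism cage, and 0–5 h urine was assayed for Na⁺, K⁺ and Cl⁻ alongside concurrent placebo groups. Values are mequiv × 100 per cage, geometric means of three cages per dose.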

The species named for data set [6] is Rattus norvegicus. The experiment in a line: Time taken for the decrease in arterial pressure was measured. In kind it is functional, Artery.
Data set [7] concerns Canis familiaris. The experiment in a line: Oral diuretic activity was evaluated by measuring Cl- excretion in dog at 1 mg/kg after […] ( 0-6 hr ). In kind it is ADME, organism-based, Canis lupus familiaris, Urine. Set-up: dose 1 mg/kg, route intraperitoneal. To be noted: in vivo.
For data set [8], the system named is Rattus norvegicus. Kind of data set: Oral diuretic activity was evaluated by measuring Cl- excretion in Rat at 81 mg/kg after po administration ( 0-5 hr ). The conditions noted are these: in vivo.
Data set [9] is described as follows: Evaluated for salidiuretic activity measured as sodium ion excretion in Rat, administered orally at a dose of 16.5 mg/kg. In kind it is organism-based. Set-up: dose 16.5 mg/kg. The conditions noted are these: Urine. The gist of the method:
as §2

Data set [10] deals with Rattus norvegicus. The experiment in a line: Oral diuretic activity was evaluated by measuring K+ excretion in Rat at 81 mg/kg after […] ( 0-5 hr ). It counts as ADME, organism-based, Urine. Details: dose 81 mg/kg. The conditions noted are these: in vivo. The gist of the method:
as §3

The subject of data set [11] is Rattus norvegicus. Kind of data set: Oral diuretic activity was evaluated by measuring Na+ excretion in Rat at 27 mg/kg after […] ( 0-5 hr ). In kind it is ADME, organism-based, Urine. Details: dose 27 mg/kg. The gist of the method:
(§4)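 Female Charles-River rats (150–170 g) were kept overnight on a sugar diet with water ad libitum. Compound was dissolved in DMF, then diluted with water containing Tween 80 (3 drops/100 mL) to a final 4% DMF, and given po in 5.0 mL. Rats were housed three per metabolism cage. Urine from 0–5 h was analysed for Na+, K+ and Cl−, with concurrent placebo controls. Values are mequiv × 100 per cage, geometric mean of three cages per dose.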

Data set [12] deals with Canis familiaris. Kind of data set: Oral diuretic activity was evaluated by measuring K+ excretion in dog at 1 mg/kg after […] ( 0-6 hr ). In kind it is ADME, organism-based, Canis lupus familiaris, Urine. Set-up: dose 1 mg/kg. To be noted: in vivo. The gist of the method:
(§5)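 Spontaneous urine was pooled with bladder urine collected by catheterization at 6 h. Volume was measured and Na+, K+ and Cl− were determined by standard methods. Values are geometric means.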

Data set [13] concerns Rattus norvegicus. Kind of data set: Oral diuretic activity was evaluated by measuring Na+ excretion in Rat at 9 mg/kg […] ( 0-5 hr ). Details: dose 9 mg/kg. In kind it is ADME, organism-based, Urine. The conditions noted are these: in vivo, ip. An outline of the steps:
as §4

The test system of data set [14] is Rattus norvegicus. The experiment in a line: Oral diuretic activity was evaluated by measuring Cl- excretion in Rat at 27 mg/kg after po administration ( 0-5 hr ). To be noted: in vivo.
Data set [15] relates to Canis familiaris. The experiment in a line: Oral diuretic activity was evaluated by measuring K+ excretion in dog at 5 mg/kg after ip administration ( 0-6 hr ). Set-up: dose 5 mg/kg, route intraperitoneal. In kind it is ADME, organism-based, Canis lupus familiaris, Urine. To be noted: in vivo. The gist of the method: as §5
Data set [16] has as its system Rattus norvegicus. The experiment in a line: Oral diuretic activity was evaluated by measuring Cl- excretion in Rat at 3 mg/kg after […] ( 0-5 hr ). It counts as ADME, organism-based, Urine. Set-up: dose 3 mg/kg, route intraperitoneal. To be noted: in vivo.
Data set [17] has as its system Rattus norvegicus. Kind of data set: Compound administered orally at a dose of 1 mg/kg was evaluated for salidiuretic activity measured as sodium ion excretion in Rat. The conditions noted are these: in vivo, po.
In data set [18] the test system is Rattus norvegicus. Kind of data set: Oral diuretic activity was evaluated by measuring K+ excretion in Rat at 27 mg/kg after po administration ( 0-5 hr ). To be noted: in vivo.
Data set [19] deals with Rattus norvegicus. The experiment in a line: Maximum fall in mean arterial blood pressure was measured in SH rats when compound was administered at 30 mg/kg perorally. In kind it is functional. To be noted: route oral.
Data set [20] relates to Rattus norvegicus. Kind of data set: Oral diuretic activity was evaluated by measuring Na+ excretion in Rat at 81 mg/kg […] ( 0-5 hr ). It counts as ADME, organism-based, Urine. Set-up: dose 81 mg/kg. An outline of the steps: as §4
Data set [21] concerns Rattus norvegicus. Kind of data set: Oral diuretic activity was evaluated by measuring K+ excretion in Rat at 3 mg/kg […] ( 0-5 hr ). In kind it is ADME, organism-based, Urine. Details: dose 3 mg/kg. The gist of the method:
as §3

Data set [22] deals with Rattus norvegicus. The experiment in a line: Oral diuretic activity was evaluated by measuring Na+ excretion in Rat at 3 mg/kg […] ( 0-5 hr ). In kind it is ADME, organism-based, Urine. Details: dose 3 mg/kg. To be noted: in vivo, ip. An outline of the steps: as §4
The test system of data set [23] is Canis familiaris. The experiment in a line: Oral diuretic activity was evaluated by measuring Na+ excretion in dog at 1 mg/kg after ip administration ( 0-6 hr ). In kind it is ADME, organism-based, Canis lupus familiaris, Urine. Details: dose 1 mg/kg, route intraperitoneal. To be noted: in vivo. The gist of the method:
as §5

For data set [24], the system named is Canis familiaris. Kind of data set: Oral diuretic activity was evaluated by measuring Cl- excretion in dog at 5 mg/kg after […] ( 0-6 hr ). In kind it is ADME, organism-based, Canis lupus familiaris, Urine. Set-up: dose 5 mg/kg, route intraperitoneal. The conditions noted are these: in vivo.
Data set [25] concerns Canis familiaris. Kind of data set: Oral diuretic activity was evaluated by measuring Na+ excretion in dog at 5 mg/kg after ip administration ( 0-6 hr ). It counts as ADME, organism-based, Canis lupus familiaris, Urine. Details: dose 5 mg/kg, route intraperitoneal. To be noted: in vivo. An outline of the steps:
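Urine collected over 0–6 h: spontaneous voids were pooled with bladder urine taken by catheterization at 6 h. Urine volume was measured, and aliquots were analysed for Na+, K+ and Cl− by standard methods. Electrolyte excretion is reported as geometric means.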

Data set [26] concerns Rattus norvegicus. Kind of data set: Oral diuretic activity was evaluated by measuring K+ excretion in Rat at 9 mg/kg […] ( 0-5 hr ). It counts as ADME, organism-based, Urine. Details: dose 9 mg/kg. The gist of the method: as §3
The test system of data set [27] is Canis familiaris. The experiment in a line: Compound administered intravenously at a dose of 5 mg/kg was evaluated for salidiuretic activity measured as sodium ion excretion in Dog. It counts as ADME, organism-based, Canis lupus familiaris, Urine. Set-up: dose 5 mg/kg, route intravenous. The conditions noted are these: in vivo, iv. An outline of the steps: as §1

Data set [28] concerns Rattus norvegicus. Kind of data set: Evaluated for salidiuretic activity measured as sodium ion excretion in Rat, administered orally at a dose of 50 mg/kg. In kind it is functional, Urine. Details: unit not given beside the values. The conditions noted are these: route oral. The gist of the method: as §2

Structures are written as SMILES.

Molecule `COc1cc(O)c(CN)c(OC)c1Cl.Cl` yielded a Diuretic activity with Canis familiaris [1] of 100.
With `Cc1cc(Cl)c(O)c(CN)c1Cl.Cl`, the Diuretic activity in the data set with Canis familiaris [2] is listed as 400.
As for `Cc1c(C)c(Cl)c(C)c(CN)c1O.Cl`, the Diuretic activity in the data set on Canis familiaris [3] worked out at 600.
With `COc1c(Cl)c(O)c(CN)c(OC)c1Cl.Cl`, the Diuretic activity in [4] was 2.6; in the data set with Rattus norvegicus [5], 2.36; in the data set on Canis familiaris [7], 24.67; in the data set on Rattus norvegicus [8] it was 3.26; in data set [9], 3.3; with Rattus norvegicus [10], 0.39. Further, the Diuretic activity was 1.61 in the data set with Rattus norvegicus [11]; 4.78 with Canis familiaris [12]; 1.58 in the data set on Rattus norvegicus [13]; 2.51 in the data set with Rattus norvegicus [14]; 8 in the data set with Canis familiaris [15]; 1.25 in the data set on Rattus norvegicus [16]. The Diuretic activity worked out at 0.7 with Rattus norvegicus [17]; 0.42 in the data set on Rattus norvegicus [18]; 2.17 in the data set with Rattus norvegicus [20]; 0.26 in the data set with Rattus norvegicus [21]; 0.86 in the data set on Rattus norvegicus [22]; 17.78 with Canis familiaris [23]. For the same molecule, the Diuretic activity in the data set on Canis familiaris [24] is 54.5; with Canis familiaris [25] it was 42.5; with Rattus norvegicus [26], 0.42; in the data set on Canis familiaris [27], over 900; in the data set with Rattus norvegicus [28] it was 3.6. The molecule also returned a Duration in the data set listed under Rattus norvegicus [6] of 12 h. Besides, the MAP in the data set with Rattus norvegicus [19] was 19 mmHg.
For the molecule `Cc1c(C)c(Cl)c(O)c(CN)c1C.Cl`, the Diuretic activity in the data set with Canis familiaris [3] was 600.
